This is an account of results in ChEMBL document CHEMBL3612047, “Synthesis, antiproliferative activity and possible mechanism of action of novel 2-acetamidobenzamides bearing the 2-phenoxy functionality” (Bioorg Med Chem, 2015).

By IC50 is commonly meant the point on the concentration scale where inhibition reaches its midpoint.

The test system of assay [1] is K562. Description: Growth inhibition of human K562 cells at 10 uM incubated for 24 hrs by trypan blue dye exclusion assay. The following applies: K562, 24 h, read-out: GI. The assay is classed as functional. The gist of the method: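 K562 cells in medium with 5% FBS at 37 °C, 5% CO₂. About 2 × 10⁵ cells/mL cultured 24 h, then compound added at 10 μM. After 24 h exposure, cells counted by hemocytometer and viability scored by trypan blue exclusion, reported as percent growth inhibition.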

The nature of assay [2]: Cytotoxicity against human HuDe cells incubated for 72 hrs by MTT assay. The assay is classed as cell-based. An outline of the steps: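 HuDe primary culture from human epidermis, seeded at 2 × 10⁴ cells/mL. Test drugs at different concentrations, or 0.1% DMSO, added 24 h after seeding, with 72 h exposure. MTT (5 mg/mL in PBS) then applied for 3 h at 37 °C. Formazan solubilized with isopropanol/triton X-100/HCl and read at 570 nm with 690 nm blank.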
A general note: Tetrazolium assays rely on reduction of a dye to a coloured formazan, in cell work by metabolically active cells.

A short description of assay [3]: Growth inhibition of human NCI60 cells assessed as cell growth level at 10 uM by NCI standard protocol based method. The class given is functional. On the set-up: scale not given: the % may be the effect or the level left. An outline of the steps: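 NCI 60-cell-line screen (leukemia, lung, colon, melanoma, renal, ovarian, brain, breast, prostate) run to the NCI standard protocol. Single high dose of 10⁻⁵ M, read as growth percent. Mean graph midpoint is the arithmetic mean over all lines tested.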

Assay [4] has as its system K562. Put plainly: Growth inhibition of human K562 cells incubated for 24 hrs by trypan blue dye exclusion assay. The class given is functional, cell-based. The following applies: K562, 24 h. An outline of the steps: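 K562 cells, about 2 × 10⁵ cells/mL, precultured 24 h, then exposed 24 h to a range of compound concentrations. Viable cells counted by hemocytometer with trypan blue exclusion to derive IC₅₀.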

Assay [5] deals with K562. Description: Selectivity index, ratio of IC50 for human HuDe cells to IC50 human K562 cells. An outline of the steps: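 Index taken as the ratio of HuDe to K562 IC₅₀. For K562: about 2 × 10⁵ cells/mL, compounds added at graded concentrations, viable count by trypan blue exclusion with a hemocytometer after 24 h. For HuDe primary epidermal cells: 2 × 10⁴ cells/mL, drugs or 0.1% DMSO added 24 h after seeding, MTT read at 570 nm (690 nm blank) after 72 h.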

Turning to `Cc1ccccc1OCC(=O)Nc1ccccc1C(N)=O`, in assay [1], the inhibition of growth at 10 µM stood at 19.7%.

Turning to `NC(=O)c1ccccc1NC(=O)COc1ccc(Cl)cc1Cl`, the inhibition of growth at 10 µM in assay [1] is under 10%.

Take `NC(=O)c1cc(I)ccc1NC(=O)COc1ccc(Cl)cc1Cl`: the results for the IC50 in assay [2] and in assay [4] were 33.8 µM and 6.9 µM, respectively. The inhibition of growth at 10 µM in assay [1] is 74.7%. Further, the Activity in assay [3] worked out at 87.28%. Also, the “Ratio IC50” value in assay [5] turned out to be 4.9.

Consider `Cc1ccc(NC(=O)COc2cccc(Cl)c2Cl)c(C(N)=O)c1`, for which the inhibition of growth at 10 µM in assay [1] stood at 30.8%.

With `Cc1ccccc1OCC(=O)Nc1ccc(Cl)cc1C(N)=O`, the IC50 in assay [2] worked out at 27.3 µM; in assay [4], 1.61 µM. Moreover, the inhibition of growth at 10 µM in assay [1] stood at 75.9%. For the same compound, the “Ratio IC50” value in assay [5] is listed as 16.96.

With `Cc1ccc(NC(=O)COc2ccccc2)c(C(N)=O)c1`, the values for the IC50 in assay [2] and in assay [4] were 99.3 µM and 4.7 µM, respectively. For the same compound, in assay [1], the inhibition of growth at 10 µM stood at 72%. The “Ratio IC50” value in assay [5] came to 21.13.

With `Cc1ccc(NC(=O)COc2ccccc2C)c(C(N)=O)c1`, the inhibition of growth at 10 µM in assay [1] stood at 45.6%.

On to `NC(=O)c1cccc(NC(=O)COc2ccccc2)c1`, for which the inhibition of growth at 10 µM in assay [1] was under 10%.

For `Cc1ccc(NC(=O)COc2ccc(Cl)cc2Cl)c(C(N)=O)c1`, in assay [1], the inhibition of growth at 10 µM amounted to 35.4%.

Take `Cc1ccc(OCC(=O)Nc2ccc(Cl)cc2C(N)=O)cc1`: in assay [1], the inhibition of growth at 10 µM was 24.1%.

Consider `Cc1ccc(OCC(=O)Nc2ccccc2C(N)=O)cc1`, for which the inhibition of growth at 10 µM in assay [1] was under 10%.

For the compound `COc1ccc(NC(=O)COc2ccc(C)cc2)c(C(N)=O)c1`, the inhibition of growth at 10 µM in assay [1] amounted to 48.1%.

With `COc1ccc(NC(=O)COc2ccccc2C)c(C(N)=O)c1`, the inhibition of growth at 10 µM in assay [1] is 40.1%.

As for `COc1cc2c(c(OC)c1OC)-c1ccc(OC)c(=O)cc1[C@@H](NC(C)=O)CC2` [COLCHICINE], the inhibition of growth at 10 µM in assay [1] was determined as 63.6%.

For the compound `Cc1ccc(OCC(=O)Nc2ccc(I)cc2C(N)=O)cc1`, the results for the IC50 in assay [2] and in assay [4] were 356 µM and 10 µM, respectively. In addition, the inhibition of growth at 10 µM in assay [1] came out at 49.8%. The “Ratio IC50” value in assay [5] amounted to 35.57.

For the compound `NC(=O)c1ccc(NC(=O)COc2ccccc2)cc1`, the inhibition of growth at 10 µM in assay [1] stood at 23.7%.

Regarding `Cc1ccc(OCC(=O)Nc2ccc(C)cc2C(N)=O)cc1`, in assay [1], the inhibition of growth at 10 µM is 30.3%.

Take `NC(=O)c1ccccc1NC(=O)COc1ccccc1`: the 50% inhibitory concentration (IC50) in assay [2] stood at 523 µM; in assay [4], 8.9 µM. Moreover, the inhibition of growth at 10 µM in assay [1] amounted to 57.4%. Moreover, in assay [5], the “Ratio IC50” value is given as 58.76.

Take `NC(=O)c1cc(Cl)ccc1NC(=O)COc1ccc(Cl)cc1Cl`: the inhibition of growth at 10 µM in assay [1] was determined as 18.8%.

As to `COc1cc(NC(=O)COc2cccc(Cl)c2Cl)c(C(N)=O)cc1OC`, the inhibition of growth at 10 µM in assay [1] worked out at 17.7%.

`NC(=O)c1ccccc1NC(=O)COc1cccc(Cl)c1Cl`: the inhibition of growth at 10 µM in assay [1] was under 10%.
